Candida biofilm: kills Candida albicans biofilms; C. albicans biofilm + clotrimazole, Alamar Blue; inhibition, % at 6 µM; 0.14% of 85,000 active;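 active = inhibition above 20%; inactive = inhibition below 20%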;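 note: preformed 24 hr biofilms exposed to compound for 48 hr; 0% = biofilm without compound and 100% = blank killed by clotrimazole plus chlorhexidine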
JNK3 blocker: JNK3 (human) kinase inhibition; inhibition, % at 8 µM; 0.61% of 60,000 active; purified JNK3 kinase activity, HTS; AID 746; P53779; in the data active = inhibition above about 17%;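 note: 0% = DMSO and 100% = reference inhibitor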
SF1 activator: activates the human nuclear receptor SF-1 | Q13285 | activation, % at 10 µM | AID 522 | CHO-K1 Gal4-SF-1 LBD luciferase reporter; % increase over DMSO SF-1-specific signal | 1.9% of 65,000 active;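 active = activation above the mean activation of all tested compounds plus 3 SD, cut at about 50% in these data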
Target sequence (Q13285 whole entry, looked up, the tested form may be a part): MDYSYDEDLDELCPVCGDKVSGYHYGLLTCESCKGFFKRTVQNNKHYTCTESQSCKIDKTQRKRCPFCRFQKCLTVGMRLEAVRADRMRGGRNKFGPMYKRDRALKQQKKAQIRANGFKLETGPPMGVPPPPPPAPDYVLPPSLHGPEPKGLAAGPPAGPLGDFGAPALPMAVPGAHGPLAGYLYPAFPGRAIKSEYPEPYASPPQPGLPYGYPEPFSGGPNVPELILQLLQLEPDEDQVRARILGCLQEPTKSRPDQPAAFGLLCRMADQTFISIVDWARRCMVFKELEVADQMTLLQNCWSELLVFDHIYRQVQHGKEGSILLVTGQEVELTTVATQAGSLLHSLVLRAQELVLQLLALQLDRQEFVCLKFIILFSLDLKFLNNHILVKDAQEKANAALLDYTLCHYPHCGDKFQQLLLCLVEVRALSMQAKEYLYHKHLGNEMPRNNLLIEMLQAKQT
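Assay system: CHO-K1 cells co-transfected with Gal4 DBD–human SF-1 LBD, 5xGal4 luciferase reporter / Input: 4,000 cells per well / Incubation: 20 h compound exposure at 37 °C after 1 h cell settling / Detection: SteadyLite luciferase luminescence / Control set: DMSO negative control and −SF1 background wells / Replication: one test per compound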
RORA act: activators of human nuclear receptor RORA; P35398; CHO-K1 Gal4-RORA LBD luciferase reporter, luminescence; percent increase over mock-subtracted basal signal; activation, % at 10 µM; 1.5% of 65,000 active; AID 560;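 active = activation above the mean of all tested compounds plus 3 SD, cut at about 49% in these data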;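 note: 0% = DMSO-treated RORA cells and 100% = added signal equal to DMSO minus mock-transfected cells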
Active calls of the source: *; · = no result given. Most compounds without a hit are left out; they make up all but 2.3% or so of the library.

SMILES | Candida biofilm | JNK3 blocker | SF1 activator | RORA act
Cc1cc(C(=O)CSc2nnnn2C)c(C)n1-c1ccc2c(c1)OCCO2 | 6 | -6 | 54* | 36
CCN(CC)c1ccc(/C=C2\C(=O)N(c3ccc([N+](=O)[O-])cc3)N=C2N2CCOCC2)cc1 | 5 | · | · | ·
O=C(Nc1cccc(OC(=O)c2ccco2)c1)c1ccco1 | 4 | 3 | 7 | 10
Cc1nc2ccc(NC(=O)Cc3cccs3)cc2s1 | -4 | -1 | 80* | 53*
O=C(CSc1nnc(-c2cccs2)o1)c1cccs1 | -4 | 4 | 98* | 27
CN(C)S(=O)(=O)c1ccc(C(=O)Nc2ccccn2)cc1 | 6 | 3 | 13 | -9
COc1ccccc1OCc1nc2ccccc2[nH]1 | 4 | 6 | 53* | 54*
Cc1cc(C)c(S(=O)(=O)N2CCC(C(=O)NCc3ccco3)CC2)c(C)c1 | 1 | · | · | ·
O=C(Nc1ccc(N2CCOCC2)cc1)C1CC1 | 0 | 2 | -3 | 5
CCOC(=O)c1cccc(NC(=O)c2cc3sccc3n2C)c1 | 4 | 3 | 55* | 36
COc1ccc(C(=O)Nc2cc(C)on2)cc1 | 1 | -2 | -1 | 77*
O=C(CN1CCN(c2ncccn2)CC1)NCc1ccccc1 | 5 | · | · | ·
Cc1ccc2c(c1)CC1(CN2C)C(=O)OC2(CCCCC2)OC1=O | 1 | 31* | -12 | 3
CCOC(=O)c1cn2c3c(c(F)c(F)c(F)c3c1=O)SC(N1CCCC1)=N2 | 6 | -8 | -14 | 11
CCC(C)NS(=O)(=O)c1ccc(NS(=O)(=O)c2ccc(F)cc2)cc1 (stereo not given) | -3 | · | · | ·
COc1ccc(CN(CC(=O)NCC2CCCO2)C(=O)CNS(=O)(=O)c2ccc(C)cc2)cc1 (stereo not given) | 1 | 1 | 2 | -14
CS(=O)(=O)N1CCN(c2ccc(NC(=O)c3ccc(Br)o3)cc2)CC1 | 9 | -15 | 56* | 17
Cn1c(C(=O)N2CCN(Cc3ccc4c(c3)OCO4)CC2)cc2c(=O)n(C)c3ccccc3c21 | 10 | 24* | 4 | 8
O=C(CCCCCn1c(SCc2ccncc2)nc2ccccc2c1=O)NCc1ccco1 | 6 | 18* | 8 | -9
Cc1cc(C(=O)Nc2sc3c(c2C#N)CCC3)no1 | 3 | -2 | 116* | 60*
Cc1nc2c(c(=O)n1CC1CCCO1)c1nc3ccccc3nc1n2Cc1ccc2c(c1)OCO2 (stereo not given) | 4 | -9 | 17 | -16
O=C(CSc1nnc(-c2ccccc2)n1Cc1ccco1)NCc1ccc2c(c1)OCO2 | 5 | · | · | ·
CC(C)(C)Nc1nc(NC(C)(C)C)nc(-n2ccnc2)n1 | 9 | 3 | -14 | 10
Cc1cc(C)nc(N(C#N)Cc2cccc3ccccc23)n1 | 2 | · | · | ·
O=C(OCCN1C(=O)c2ccccc2C1=O)c1ccco1 | 10 | · | · | ·
SMILES | Candida biofilm | JNK3 blocker | SF1 activator | RORA act
O=C1CCCN1CCCNc1ncnc2c1cnn2-c1ccc(Cl)cc1 | 8 | -1 | 19 | 69*
CC(=O)c1cnc2cc(-c3ccccc3)nn2c1C | 6 | -7 | 50* | 28
Cc1cc(N2CCN(C(=O)c3ccco3)CC2)n2ncc(-c3ccccc3)c2n1 | 0 | 2 | 65* | 30
O=c1oc2c(CN3CCCCC3)c(O)ccc2cc1-c1nc2ccccc2[nH]1 | 5 | -8 | 27 | 16
c1ccc(-c2csc(Nc3cccnc3)n2)nc1 | · | -2 | 57* | 24
CC(=O)c1sc(NC(=O)c2ccco2)nc1-c1ccccc1 | 1 | 7 | 70* | 40
CN1CCN(c2ccccc2NC(=O)COc2ccc(Br)cc2)CC1 | 4 | · | · | ·
COc1ccc(NC(=O)CSc2nnc(C3CC3)n2-c2ccccc2)cc1 | -3 | · | · | ·
Cc1ccc(-c2csc3nnc(SCC(=O)Nc4cccc(C)n4)n23)cc1 | 3 | -3 | 4 | 18
COc1ccc(C2N(S(=O)(=O)c3ccccc3)CCN2S(=O)(=O)c2ccc(C)cc2)cc1 (stereo not given) | 9 | · | · | ·
COC(=O)c1sccc1NC(=S)N1CC(C)CC(C)C1 (stereo not given) | 0 | · | · | ·
O=C(Nc1ccc(F)c(F)c1)c1ccc2c(c1)OCO2 | 6 | 9 | 66* | 24
COC(=O)c1sc(NC(=O)c2ccco2)nc1C | 6 | 5 | 50* | 28
Cc1nc2nc(-c3ccccc3)nn2c(C)c1Cl | 2 | -5 | 103* | 77*
NC(=O)c1cc(Br)cc2c3c([nH]c12)CCCC3 | 2 | 55* | 7 | 23
CCOC(=O)c1c(N)sc(C(O)(C(F)(F)F)C(F)(F)F)c1-c1ccccc1 | 82* | · | · | ·
Cc1nc2sc(-c3ccccc3)cc2c(=O)n1-n1cccc1 | -7 | 7 | 89* | -2
Cc1nn(-c2ccccc2)c2c1C(O)n1c(nc3ccccc31)S2 (stereo not given) | · | 19* | 14 | 17

High-throughput results deposited in PubChem BioAssay by several laboratories.
